Publication PMC10330157 (Clinical cancer research : an official journal of the …, 2023)
Entries after “also recorded” stand apart in the source; their conditions may differ.

Columns and labels:
[1] = Phase 1 first-in-human trial: safety and tolerability; format: in vivo
Procedure, shortened: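 In an open-label, non-randomized dose escalation, the test compound was given orally once daily for 28-day cycles at 20–1,200 mg. Cohorts started as single patients, with intrapatient escalation allowed. The primary endpoints were DLT and MTD. Patients were hospitalized during ramp-up, with oral antihyperuricemic agents and hydration ≥ 72 h before the first dose plus IV hydration. AEs were counted once per patient. The safety population was all patients receiving ≥ 1 dose, analysed descriptively.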

[2] = test system: patients with relapsed or refractory CLL/SLL; assay: Phase 1 trial: antitumor response in patients with R/R CLL/SLL; format: in vivo, human
Procedure, shortened: (§1)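 Patients took the oral test compound once daily in 28-day cycles. Disease was assessed at baseline and then every 8 weeks from Cycle 3, using disease-specific scans, bone marrow biopsy/aspirate and hematologic and biochemical labs. MRD was checked in peripheral blood in patients reaching CR. ORR was reported with 95% CI, and missing data were not imputed.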

[3] = test system: patients with other hematologic malignancies (NHL, MM, myeloid malignancy, HCL, Castleman disease); assay: Phase 1 trial: antitumor response in patients without CLL/SLL; format: in vivo, human
Procedure, shortened: as §1

[4] = Clinical plasma pharmacokinetics; format: in vivo, human
Procedure, shortened: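 Oral test compound was given once daily at doses of 20 to 1,200 mg. Plasma levels were measured by LC-MS/MS (LLOQ 5 ng/mL). Cmax, AUC0-24h and accumulation ratio came from noncompartmental analysis.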

patients with CLL/SLL = assay: Absolute lymphocyte count; format: in vivo, human; details: for Mean decrease in ALC: 23 patients with CLL/SLL
Procedure, shortened: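 Adults with R/R CLL/SLL took the test compound orally once daily in 28-day cycles. ALC was tracked from ramp-up D1 to C1D1 and to C2D1. A subset with baseline mean ALC > 25 × 10³/μL was evaluated separately.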

[5] = cited from earlier work
[6] = Castleman disease, evaluable n = 1
[7] = Myeloid malignancy (AML, MDS), evaluable n = 2
[8] = Non-CLL/SLL overall, evaluable n = 28
[9] = single oral administration, 50 mg, 1 subject
[10] = single oral administration, 100 mg, 1 subject
[11] = single oral administration, 200 mg, 2 subjects, Mean ± SD
[12] = single oral administration, 400 mg, 8 subjects, Mean ± SD
[13] = single oral administration, 600 mg, 7 subjects, Mean ± SD
[14] = single oral administration, 800 mg, 7 subjects, Mean ± SD
[15] = single oral administration, 1,000 mg, 6 subjects, Mean ± SD
[16] = single oral administration, 1,200 mg, 6 subjects, Mean ± SD

With `O=C(NS(=O)(=O)c1ccc(NC[C@H]2COCCO2)c([N+](=O)[O-])c1)c1ccc(N2CCN(CC3=C(c4ccc(Cl)cc4)CC4(CCC4)CC3)CC2)cc1Oc1cnc2[nH]ccc2c1` [lisaftoclax] the “Grade 3 or 4 treatment-emergent increased lipase, patients” value ([1]; 23 patients with CLL/SLL) was 13.0%, the “Grade 3 or 4 treatment-emergent neutropenia, patients” value ([1]; 23 patients with CLL/SLL) was 26.1% and the “Treatment-related neutropenia, patients” value ([1]; 23 patients with CLL/SLL) was 26.1%. For the same molecule, the “Anemia, treatment-emergent adverse event” value ([1]; N = 52, Grade 3/4) was 5 (9.6) no. (%), the “Constipation, treatment-emergent adverse event” value ([1]; N = 52, Grade 3/4) was 1 (1.9) no. (%) and the “Diarrhea, treatment-emergent adverse event” value ([1]; N = 52, Grade 3/4) was 1 (1.9) no. (%). For the same molecule, the “Fatigue, treatment-emergent adverse event” value ([1]; N = 52, Grade 3/4) was 1 (1.9) no. (%), the “Headache, treatment-emergent adverse event” value ([1]; N = 52, Grade 3/4) was 2 (3.8) no. (%) and the “Hypokalemia, treatment-emergent adverse event” value ([1]; N = 52, Grade 3/4) was 1 (1.9) no. (%). The “Nausea, treatment-emergent adverse event” value ([1]; N = 52, Grade 3/4) was 2 (3.8) no. (%), the “Neutropenia, treatment-emergent adverse event” value ([1]; N = 52, Grade 3/4) was 11 (21.2) no. (%) and the “Peripheral edema, treatment-emergent adverse event” value ([1]; N = 52, Grade 3/4) was 2 (3.8) no. (%). For the same molecule, the “Thrombocytopenia, treatment-emergent adverse event” value ([1]; N = 52, Grade 3/4) was 7 (13.5) no. (%), the “Anemia, treatment-emergent adverse event” value ([1]; N = 52, any grade) was 15 (28.8) no. (%) and the “Arthralgia, treatment-emergent adverse event” value ([1]; N = 52, any grade) was 8 (15.4) no. (%). The “Constipation, treatment-emergent adverse event” value ([1]; N = 52, any grade) was 13 (25.0) no. (%), the “Diarrhea, treatment-emergent adverse event” value ([1]; N = 52, any grade) was 25 (48.1) no. (%) and the “Fatigue, treatment-emergent adverse event” value ([1]; N = 52, any grade) was 18 (34.6) no. (%). For the same molecule, the “Headache, treatment-emergent adverse event” value ([1]; N = 52, any grade) was 11 (21.2) no. (%), the “Hypokalemia, treatment-emergent adverse event” value ([1]; N = 52, any grade) was 9 (17.3) no. (%) and the “Nausea, treatment-emergent adverse event” value ([1]; N = 52, any grade) was 16 (30.8) no. (%). The “Neutropenia, treatment-emergent adverse event” value ([1]; N = 52, any grade) was 14 (26.9) no. (%), the “Peripheral edema, treatment-emergent adverse event” value ([1]; N = 52, any grade) was 9 (17.3) no. (%) and the “Thrombocytopenia, treatment-emergent adverse event” value ([1]; N = 52, any grade) was 15 (28.8) no. (%). The “Vomiting, treatment-emergent adverse event” value ([1]; N = 52, any grade) was 12 (23.1) no. (%), the “Tumor lysis syndrome (TLS), clinical or laboratory” value ([1]; daily dose ramp-up, doses up to 1,200 mg) was “no evidence of tumor lysis syndrome; also recorded: no evidence of clinical or laboratory TLS; also recorded: no patient with CLL/SLL in this study has experienced TLS; also recorded: no clinical or laboratory evidence of TLS” and the “Dose-limiting toxicity (DLT)” value ([1]; doses of up to 1,200 mg) was “not reached; also recorded: no dose-limiting toxicities”. The “Changes in platelet counts” value ([1]; in contrast to navitoclax) was “did not elicit clinically significant changes in platelet counts”, the “Neutropenic sequelae, such as fever and infection” value ([1]; in vivo) was “not observed” and the “Maximum tolerated dose (MTD)” value ([1]; oral once daily, 20 mg to 1,200 mg, 52 patients) was “not reached”. For the same molecule, the “ORR in patients with BTKi-intolerant disease” value ([2]; 4 out of 5 evaluable patients) was 80.0%, the “Best response MR” value ([2]; CLL/SLL, evaluable n = 22) was 0 (0) no. (%) and the “Best response PD” value ([2]; CLL/SLL, evaluable n = 22) was 0 (0) no. (%). For the same molecule, the “Best response PR” value ([2]; CLL/SLL, evaluable n = 22) was 14 (63.6) no. (%), the “Best response SD” value ([2]; CLL/SLL, evaluable n = 22) was 8 (36.4) no. (%) and the ORR ([2]; CLL/SLL, evaluable n = 22) was 14 (63.6) no. (%). For the same molecule, the “PR (ORR) in patients with del(17p)/TP53 mutation” value ([2]; CLL/SLL, 2/3) was 66.7%, the “PR in patients with IGHV unmutated” value ([2]; CLL/SLL, 8/10) was 80.0% and the “Patients with ≥ 70% reductions in nodal and/or splenic size” value ([2]; CLL/SLL, 9 of 21 patients) was 42.9%. The “Patients achieving PR among 4 patients who relapsed to prior BTKi” value ([2]; after 2 cycles of treatment) was 1 patient, the “Complete response (CR)” value ([2]; all patients) was “No patient experienced a CR” and the “Median time to response” value ([2]; patients with R/R CLL/SLL) was 2 (range, 2-8) cycles. The “Clinical benefit, patients” value ([3]; 28 evaluable patients without CLL/SLL) was 50.0%, the “Best response MR” value [3, 6] was 0 (0) no. (%) and the “Best response PD” value [3, 6] was 0 (0) no. (%). The “Best response PR” value [3, 6] was 0 (0) no. (%), the “Best response SD” value [3, 6] was 1 (100.0) no. (%) and the Clinical benefit rate [3, 6] was 1 (100.0) no. (%). The ORR [3, 6] was 0 (0) no. (%), the “Best response MR” value ([3]; HCL, evaluable n = 1) was 0 (0) no. (%) and the “Best response PD” value ([3]; HCL, evaluable n = 1) was 0 (0) no. (%). For the same molecule, the “Best response PR” value ([3]; HCL, evaluable n = 1) was 0 (0) no. (%), the “Best response SD” value ([3]; HCL, evaluable n = 1) was 1 (100.0) no. (%) and the Clinical benefit rate ([3]; HCL, evaluable n = 1) was 1 (100.0) no. (%). For the same molecule, the ORR ([3]; HCL, evaluable n = 1) was 0 (0) no. (%), the “Best response PD” value ([3]; MM, evaluable n = 11) was 7 (63.6) no. (%) and the “Best response SD” value ([3]; MM, evaluable n = 11) was 2 (18.2) no. (%). For the same molecule, the Clinical benefit rate ([3]; MM, evaluable n = 11) was 4 (36.4) no. (%), the ORR ([3]; MM, evaluable n = 11) was 1 (9.1) no. (%) and the “Best response MR” value [3, 7] was 0 (0) no. (%). The “Best response PD” value [3, 7] was 2 (100.0) no. (%), the “Best response PR” value [3, 7] was 0 (0) no. (%) and the “Best response SD” value [3, 7] was 0 (0) no. (%). For the same molecule, the Clinical benefit rate [3, 7] was 0 (0) no. (%), the ORR [3, 7] was 0 (0) no. (%) and the “Best response PD” value ([3]; NHL, evaluable n = 13) was 5 (38.5) no. (%). The “Best response PR” value ([3]; NHL, evaluable n = 13) was 0 (0) no. (%), the “Best response SD” value ([3]; NHL, evaluable n = 13) was 7 (53.8) no. (%) and the Clinical benefit rate ([3]; NHL, evaluable n = 13) was 8 (61.5) no. (%). The ORR ([3]; NHL, evaluable n = 13) was 0 (0) no. (%), the “Best response MR” value [3, 8] was 2 (7.1) no. (%) and the “Best response PD” value [3, 8] was 14 (50.0) no. (%). The “Best response PR” value [3, 8] was 1 (3.6) no. (%), the “Best response SD” value [3, 8] was 11 (39.3) no. (%) and the Clinical benefit rate [3, 8] was 14 (50.0) no. (%). The ORR [3, 8] was 1 (3.6) no. (%), the “Steady-state mean (CV%) AUC0-24h” value ([4]; 400 mg) was 10,130 (40%) ng•h/mL and the “Steady-state mean (CV%) Cmax” value ([4]; 400 mg) was 981 (43%) ng/mL. For the same molecule, the Accumulation ratio ([4]; multiple oral daily dosing) was “approximately 1”, the AUC0-24 [4, 9] was 0.261 µg·h/mL and the Cmax [4, 9] was 0.0391 µg/mL. The T1/2 [4, 9] was 2.84 h, the Tmax [4, 9] was 3 h and the AUC0-24 [4, 10] was 1.80 µg·h/mL. For the same molecule, the Cmax [4, 10] was 0.229 µg/mL, the T1/2 [4, 10] was 3.85 h and the Tmax [4, 10] was 6 h. It also gave an AUC0-24 [4, 11] of 2.41 ± 0.37 µg·h/mL, a Cmax [4, 11] of 0.294 ± 0.004 µg/mL and a T1/2 [4, 11] of 3.84 ± 0.16 h. The Tmax ([4]; single oral administration, 200 mg, 2 subjects, Median (range)) was 4 (4~4) h, the AUC0-24 [4, 12] was 6.85 ± 2.91 µg·h/mL and the Cmax [4, 12] was 0.822 ± 0.334 µg/mL. The T1/2 [4, 12] was 4.43 ± 0.57 h, the Tmax ([4]; single oral administration, 400 mg, 8 subjects, Median (range)) was 6 (4~8) h and the AUC0-24 [4, 13] was 7.81 ± 2.84 µg·h/mL. The Cmax [4, 13] was 0.761 ± 0.298 µg/mL, the T1/2 [4, 13] was 4.68 ± 1.03 h and the Tmax ([4]; single oral administration, 600 mg, 7 subjects, Median (range)) was 6 (4~8) h. For the same molecule, the AUC0-24 [4, 14] was 7.25 ± 2.24 µg·h/mL, the Cmax [4, 14] was 0.982 ± 0.384 µg/mL and the T1/2 [4, 14] was 4.34 ± 0.53 h. The Tmax ([4]; single oral administration, 800 mg, 7 subjects, Median (range)) was 4 (4~6) h, the AUC0-24 [4, 15] was 18.3 ± 13.1 µg·h/mL and the Cmax [4, 15] was 1.69 ± 1.22 µg/mL. The T1/2 [4, 15] was 6.10 ± 1.52 h, the Tmax ([4]; single oral administration, 1,000 mg, 6 subjects, Median (range)) was 8 (6~8) h and the AUC0-24 [4, 16] was 12.3 ± 4.82 µg·h/mL. For the same molecule, the Cmax [4, 16] was 1.20 ± 0.48 µg/mL, the T1/2 [4, 16] was 4.86 ± 1.01 h and the Tmax ([4]; single oral administration, 1,200 mg, 6 subjects, Median (range)) was 6 (3~8) h. For the same molecule, the “Median time to 50% ALC reduction” value (patients with CLL/SLL; 5 patients with higher risk of TLS) was 3 (range, 2-4) days, the “Mean decrease in ALC” value (patients with CLL/SLL; from ramp-up D1 to C1D1) was 69.4% and the “Mean decrease in ALC” value (patients with CLL/SLL; from ramp-up Day 1 to C2D1 (completion of first cycle)) was 92.8%.
For `CC1(C)CCC(CN2CCN(c3ccc(C(=O)NS(=O)(=O)c4ccc(NCC5CCOCC5)c([N+](=O)[O-])c4)c(Oc4cnc5[nH]ccc5c4)c3)CC2)=C(c2ccc(Cl)cc2)C1` [venetoclax], the “Patients with grade 3/4 neutropenia who may require G-CSF support or dose reductions” value [5] is given as ~ 75%, the Recipients experiencing infection [5] is given as 72% and the “Grade ≥ 2 diarrhea, recipients” value ([5]; real-world-evidence studies) is given as “up to 18%”. For the same molecule, the “Grade ≥ 3 neutropenia, recipients” value ([5]; real-world-evidence studies) was “up to 47%”, the “Grade ≥ 3 neutropenic fever, recipients” value ([5]; real-world-evidence studies) was “up to 13%” and the “Grade ≥ 3 thrombocytopenia, recipients” value ([5]; real-world-evidence studies) was “up to 36%”. The “TLS, recipients” value ([5]; real-world-evidence studies) was “up to 13.4%”.
